Screening data as filed in PubChem BioAssay.
Most compounds without a hit are left out; they make up all but 2% or so of the library.
PAD4 inh: PAD4 (human) enzyme inhibition; inhibition, % at 6.36 µM; actives 0.41% (n = 330,000); recombinant PAD4, RCA probe fluorescence polarization; Q9UM07; AID 485272;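 active = percent inhibition above a cutoff equal to the mean of all tested compounds plus 3 SD, cut at about 15% in these data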;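 note: 0% = PAD4 with RCA probe and DMSO and 100% = probe without PAD4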
TCR CD3 inh: human TCR-CD3 binding inhibition. inhibition, % at 9.4 µM. TAMRA-labeled TCR probe fluorescence, biochemical. actives 0.37% (n = 360,000); in the data active = inhibition above about 19%;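 note: recombinant mutant TCR 2C K166C tagged with TAMRA read by polarization; 0% = receptor in buffer alone and 100% = receptor with positive control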
SIAE primary: blocks human sialic acid acetylesterase; Q9HAT2; SIAE FP-Rh probe binding, fluorescence polarization; inhibition, % at 9.66 µM; actives 0.69% (n = 370,000); AID 1053197;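 active = inhibition above a cutoff: mean of compounds within the control limits plus 3 SD of those, cut at about 17% in these data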;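 note: 0% = plate median of compound wells and 100% = probe without SIAE protein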
Target sequence (Q9HAT2 whole entry, looked up): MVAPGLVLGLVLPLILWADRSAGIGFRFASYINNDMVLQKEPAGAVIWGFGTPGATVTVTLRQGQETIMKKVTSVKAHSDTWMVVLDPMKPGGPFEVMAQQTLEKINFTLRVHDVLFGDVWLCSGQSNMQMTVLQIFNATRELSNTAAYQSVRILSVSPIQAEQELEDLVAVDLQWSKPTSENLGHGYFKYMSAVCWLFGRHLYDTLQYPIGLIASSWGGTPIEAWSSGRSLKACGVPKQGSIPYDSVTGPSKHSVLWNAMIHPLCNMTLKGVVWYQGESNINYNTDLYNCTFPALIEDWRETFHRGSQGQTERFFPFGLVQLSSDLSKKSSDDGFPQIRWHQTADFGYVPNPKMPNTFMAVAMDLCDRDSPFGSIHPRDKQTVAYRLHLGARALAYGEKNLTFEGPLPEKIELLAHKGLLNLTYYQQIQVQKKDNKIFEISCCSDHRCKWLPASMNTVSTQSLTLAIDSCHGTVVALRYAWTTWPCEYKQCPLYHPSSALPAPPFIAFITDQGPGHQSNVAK
HTRA1 inhibitor: blocks human HTRA1 serine peptidase; inhibition, % at 5.96 µM; actives 0.5% (n = 340,000); Q92743; recombinant HTRA1, FP-rhodamine activity-based probe, fluorescence polarization; in the data active = inhibition above about 36%;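 note: 0% = enzyme with DMSO and 100% = wells lacking enzyme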
TDP2 inh: TDP2 (human) inhibition, absorbance primary screen; inhibition, % at 12.8 µM; AID 720702; recombinant TDP2, T5PNP hydrolysis, p-nitrophenol absorbance 415 nm; O95551; actives 0.34% (n = 370,000);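 active = inhibition above the mean of all tested compounds plus 3 SD, set per campaign, cut at about 25% in these data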;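 note: 0% = DMSO with enzyme and 100% = buffer with substrate but no TDP2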
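Evaluation: % inhibition relative to enzyme-containing and enzyme-free wells. Material: recombinant human TDP2. Benchmarks: enzyme-free and DMSO wells. Timing: enzyme reaction with compound for 2 h at 37 °C. Compound dosing: 12.8 µM only. Measured by: p-Nitrophenol epi absorbance. Reagent: T5PNP substrate at 5 mM, a TopII-DNA adduct mimic. Replication: single well per compound.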
ABHD4 inh: inhibitors of mouse ABHD4; inhibition, % at 8.92 µM; purified mABHD4, FP-Rh probe fluorescence polarization; Q8VD66; actives 0.54% (n = 370,000);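 active = inhibition exceeding the mean over every tested compound plus 3 SD, cut at about 30% in these data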;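 note: 0% = plate median of compound wells and 100% = S159A mutant with DMSO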
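Test system: mABHD4 protein; Read-out basis: % inhibition; Incubation: 45 min + 60 min at 25 °C; Repeats: single replicate; Technique: fluorescence polarization with parallel and perpendicular emission, 525/598 nm; Compound: 8.92 µM, single dose; Benchmarks: full inhibition S159A mutant plus DMSO, zero as sample-well median.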
SIAE inh conf: human SIAE inhibition, confirmation. shares compounds with SIAE primary. SIAE FP-Rh activity-based probe, fluorescence polarization. inhibition, % at 9.66 µM. actives 13% (n = 2,300);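 active = mean inhibition of the replicates above the hit cutoff set in the primary screen, cut at about 17% in these data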;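 note: 0% = SIAE with DMSO and probe and 100% = probe without SIAE; inhibitors lower polarization as more probe stays unbound to SIAE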
An asterisk follows results filed as active; . = no result shown.

SMILES	PAD4 inh	TCR CD3 inh	SIAE primary	HTRA1 inhibitor	TDP2 inh	ABHD4 inh	SIAE inh conf
COc1cccc(NC(=S)N/N=C2\CC(C)(C)Oc3ccc(O)cc32)c1	-2.8	-2.2	35.7*	1.6	-2.9	9.2	20.7*
COc1ccc(C(CNC(=O)c2cc(S(=O)(=O)N3CCN(c4ccccc4)CC3)ccc2Cl)N(C)C)cc1 (centres undefined)	-1.0	1.9	0.4	1.3	-6.3	3.4	.
CCCCN(C)C(=O)Cn1nc(-c2ccc(Cl)cc2)ccc1=O	-5.3	4.5	-2.3	-1.0	-16.7	2.7	.
Cc1ccc(C2Nc3cccc4cccc(c34)N2)s1	-9.5	5.1	27.2*	14.0	-7.1	8.2	12.6
S=C(Nc1ccc(Cl)cc1)N1CCN(Cc2ccccc2)CC1	-3.0	-5.8	18.1*	-8.8	0.0	-1.7	6.2
CC(OC(=O)c1ccc(Cl)nc1)C(=O)N1CCc2ccccc21 (centres undefined)	-4.6	-4.8	18.7*	0.1	12.6	-1.6	2.3
Cc1cccc(OCCn2cc(/C=N/NC(=O)c3ccncc3)c3ccccc32)c1	-2.4	6.8	30.9*	6.2	7.0	7.4	-2.7
CCOCN(C(=O)Cn1cnc2ccccc21)c1c(C)cccc1CC	0.0	-4.8	18.3*	-3.5	10.8	2.7	-1.7
CC(=O)CSc1ccc(S(=O)(=O)N2CCN(C)CC2)cn1	0.5	-1.2	23.4*	0.6	-8.3	-0.8	-2.0
COCCCn1c(=O)c2sccc2n2c(CCCC(=O)NCc3ccccc3)nnc12	-3.3	2.9	-1.1	6.6	18.9	-2.5	.
CCCCN(C(=O)Cc1ccc2c(c1)OCCO2)c1c(N)n(CC(C)C)c(=O)[nH]c1=O	.	-5.7	4.8	-1.8	4.6	-4.8	.
CCn1c2ccccc2c2cc(NC(=O)c3cccc([N+](=O)[O-])c3)ccc21	1.7	-2.8	7.9	-3.4	3.7	-2.4	.
CCC(c1nnc(SCC(=O)NC2CCCCC2)n1Cc1ccccc1)N(C)C (centres undefined)	1.8	-6.1	19.2*	-1.4	13.8	-1.2	1.0
COc1ccc(C(C)(C)C)cc1NC(=O)Nc1ccc2c(c1)OCO2	1.7	5.7	21.4*	3.9	1.5	-3.8	6.1
c1ccc(Oc2ccc(-c3ccnc4nc(N5CCN(c6ccccc6)CC5)nn34)cc2)cc1	-0.8	-6.7	22.0*	-4.5	15.2	-9.1	4.3
COc1ccccc1NC(=O)Nc1ccc(NC(=O)c2ccccc2O)cc1	-0.3	1.2	51.0*	-11.6	5.6	-15.8	26.1*
COc1ccc(CNC(=O)[C@H](Cc2ccccc2)NC(=O)CC[C@H]2O[C@@H](n3ccc(=O)[nH]c3=O)[C@H](O)[C@@H]2O)cc1	.	-0.1	2.1	.	-3.8	-5.1	.
CC1Cc2nc(SCC(=O)NCc3ccccc3)n(Cc3ccccc3)c(=O)c2S1 (centres undefined)	1.2	1.6	17.3*	-4.1	6.5	4.9	1.6
O=C1CCC(C(=O)NCc2ccc3c(c2)OCO3)N1 (centres undefined)	-3.5	-3.8	-1.5	-2.3	7.7	-4.2	.
COc1ccccc1N1CCN(CCCCOc2cccc3ccccc23)CC1	-3.2	1.9	50.0*	-1.8	3.6	13.5	7.4
CC(=O)Nc1ccc(N=Cc2c(O)c(C(=O)Nc3ccccc3)cc3ccccc23)cc1	-4.2	1.6	6.8	.	-8.1	-5.7	.
O=C(CCCCn1c(=O)[nH]c2ccsc2c1=O)NCCc1ccccc1	-1.5	9.6	2.9	4.0	-9.8	2.6	.
Cc1cccc(NC(=S)N2CCN(c3ccccc3F)CC2)c1C	-6.7	6.8	4.4	-6.3	6.5	-3.2	.
NC(=O)c1ncn([C@@H]2O[C@H](C(=O)N[C@H](Cc3c[nH]c4ccccc34)C(=O)N3CCN(C(=O)N4CCOCC4)CC3)[C@@H](O)[C@H]2O)n1	.	1.6	52.0*	.	-1.2	9.1	33.4*
Cc1ccccc1C(=O)/C=C1\NC(=O)CS1	-4.4	-2.8	17.3*	0.7	-1.1	-0.3	2.1
SMILES	PAD4 inh	TCR CD3 inh	SIAE primary	HTRA1 inhibitor	TDP2 inh	ABHD4 inh	SIAE inh conf
CCOC(=O)c1ccc2c(c1)n(CC)c(/C=C/Nc1ccccc1)[n+]2CC	-2.7	-5.6	17.9*	-1.3	2.1	2.4	5.3
Nc1ccc(-c2n[nH]c(=O)c3ccccc23)cc1N	-4.3	5.7	19.1*	-23.0	7.4	-2.3	7.3
CCN(CC)c1ccc(/C=N/NC(=O)c2cccc(S(=O)(=O)Nc3ccccc3OC)c2)cc1	-2.9	-2.8	11.4	6.4	-5.9	-8.5	.
COc1ccc(CCNC(=O)N[C@@H](Cc2ccccc2)C(=O)O)cc1	-1.3	2.9	-3.9	4.4	-12.2	-2.4	.
CCCC1CCC2(CC1)CCC2OC(=S)Nc1ccccc1 (centres undefined)	.	.	-4.2	.	3.1	-12.4	.
CCC(CO)Oc1cc(NCc2ccc(O)cc2)c2ncn(C(C)C)c2c1 (centres undefined)	-3.1	7.6	4.4	11.8	-3.1	2.2	.
CC1=C(C(=O)N(C)C)CC(CC(=O)NCc2cccc3ccccc23)C(=O)N1CCC1=CCCCC1 (centres undefined)	.	-5.3	-3.4	-4.3	7.9	2.0	.
C[C@H]1CN([C@@H](C)CO)C(=O)CCCn2nncc2CO[C@@H]1CN(C)Cc1ccccc1C(F)(F)F	.	1.9	1.2	1.9	0.7	-0.3	.
CCOC1=C2[C@@H](CN(S(=O)(=O)c3ccc(C)cc3)[C@H]2c2cccc3ccccc23)[C@H]2C(=O)N(CC)C(=O)[C@H]2C1	.	-1.1	-5.3	.	-2.0	0.4	.
Cc1ccc(C(=O)N/N=C/c2cn(Cc3ccccc3)c3ccccc23)cn1	3.0	-2.0	8.0	2.0	-7.0	4.0	.
Cc1nc(NN)c2c3c(sc2n1)COC(C)(C)C3	-1.4	-2.7	26.6*	2.1	14.4	4.5	3.1
O=[N+]([O-])c1cc(Br)cc(/C=N/n2cnnc2)c1O	-4.2	-1.1	2.4	7.0	-1.9	8.2	.
CCc1nnc(NC(=O)CCC(=O)NC2CCCCC2)s1	2.9	0.1	-1.1	-4.8	-4.4	-7.4	.
COc1cc(CCCN2CCNC[C@H]2Cc2cccc3ccccc23)cc(OC)c1OC	2.9	4.6	4.5	-3.0	9.1	8.0	.
CNc1ccc(OC)cc1-n1cnc(-c2ccc([N+](=O)[O-])cc2)c1	-10.7	1.5	19.8*	-2.0	14.2	2.4	8.4
CC(C)Cn1c(SCC(=O)NC2CC2)nc2ccccc21	.	6.5	1.3	-0.7	9.4	-7.1	.
COc1cc(/C=N/NC(=O)C(Cc2c[nH]c3ccccc23)NC(=O)OCC(C)C)cc([N+](=O)[O-])c1OCc1ccccc1 (centres undefined)	-1.7	-4.3	-3.8	-2.1	-0.2	-1.4	.
Cc1c(C(=O)Nc2nnc(C3CC3)s2)oc2ccccc12	1.1	-2.5	-2.9	-5.2	8.9	1.7	.
